For data set [1], the target named is T1, Thymidylate kinase (Mycobacterium tuberculosis, UniProt P9WKE1).
T1 sequence (P9WKE1 whole entry): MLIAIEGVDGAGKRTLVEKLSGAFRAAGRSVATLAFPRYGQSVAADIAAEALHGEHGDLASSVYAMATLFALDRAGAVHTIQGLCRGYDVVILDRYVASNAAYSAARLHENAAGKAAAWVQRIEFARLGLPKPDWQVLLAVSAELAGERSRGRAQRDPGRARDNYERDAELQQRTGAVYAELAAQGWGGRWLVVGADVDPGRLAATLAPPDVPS
Kind of data set: Inhibition of Mycobacterium tuberculosis TMPK by coupled spectrophotometric assay.

Data set [2] in a line: Selectivity index, Ki for human TMPK/Ki for Mycobacterium tuberculosis TMPK.
The target in data set [3] is T2, Thymidylate kinase (Homo sapiens, UniProt P23919).
T2 sequence (P23919 whole entry): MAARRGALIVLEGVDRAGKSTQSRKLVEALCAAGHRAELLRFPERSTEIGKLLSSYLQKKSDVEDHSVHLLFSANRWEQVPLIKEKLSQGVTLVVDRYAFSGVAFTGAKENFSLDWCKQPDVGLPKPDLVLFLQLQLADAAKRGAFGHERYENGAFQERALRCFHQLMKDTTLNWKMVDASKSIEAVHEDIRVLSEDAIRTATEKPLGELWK
Kind of data set: (§1) Inhibition of human TMPK by coupled spectrophotometric assay. The method in brief:
(§2)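 Thymidylate kinase activity (M. tuberculosis or human enzyme) measured by coupled spectrophotometric assay at 334 nm, following NADH consumption. Medium: 50 mM Tris-HCl pH 7.4, 50 mM KCl, 2 mM MgCl2, 0.2 mM NADH, 1 mM phosphoenol pyruvate, 2 units each lactate dehydrogenase, pyruvate kinase and nucleoside diphosphate kinase. ATP fixed at 0.5 mM, dTMP at 0.05 mM; analogue 0.1–2.5 mM.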

Data set [4] deals with T3, Thymidylate kinase (Homo sapiens) (UniProt P23919).
T3 sequence (whole entry): T2 sequence (P23919 whole entry)
The data set can be described thus: Inhibition of human TMPK at 2 mM by coupled spectrophotometric assay. The procedure, abridged: as §2

The target of data set [5] is T4, Thymidylate kinase (Mycobacterium tuberculosis) (UniProt P9WKE1).
T4 sequence (whole entry): T1 sequence (P9WKE1 whole entry)
Kind of data set: Inhibition of Mycobacterium tuberculosis TMPK at 1 mM by coupled spectrophotometric assay. The method in brief: as §2

Compound in data set [6]: Cc1cn([C@H]2C[C@H](O)[C@@H](COP(=O)(O)O)O2)c(=O)[nH]c1=O
The data set is described as §1. The procedure, abridged:
as §2

These results are taken from ChEMBL document CHEMBL1149246, “Discovery of bicyclic thymidine analogues as selective and high-affinity inhibitors of Mycobacterium tuberculosis thymidine monophosphate kinase” (J Med Chem, 2004).

The Ki is the equilibrium dissociation constant of an inhibitor or competing ligand from its target. High values mean lower affinity, low ones higher affinity. A word on the Km: it is the substrate concentration at which the rate is half of its maximum.

Calls of active or inactive are those of the source. No cut-off for these calls is given here.

Molecule `Cc1cn([C@@H]2O[C@H](CO)[C@@H](CN)[C@H]2Cl)c(=O)[nH]c1=O` had a Ki in data set [1] of 390 µM.
As for `Cc1cn([C@H]2C[C@H](CN)[C@@H](CO)O2)c(=O)[nH]c1=O`, in data set [2], the Ratio Ki was found to be 3.9. The same molecule yielded a Ki in data set [3] of 220 µM.
The molecule `Cc1cn([C@H]2C[C@H](O)[C@@H](COP(=O)(O)O)O2)c(=O)[nH]c1=O` registered a Selectivity index in data set [2] of 1.1.
For `Cc1cn([C@@H]2O[C@H](CO)[C@H]3CNC(=O)O[C@H]32)c(=O)[nH]c1=O`, the inhibitory constant (Ki) is 13.5 µM in data set [1] and 1100 µM in data set [3]. In addition, the Ratio Ki in data set [2] came to 81.5.
`Cc1cn([C@@H]2O[C@H](CF)[C@@H](CN=[N+]=[N-])[C@H]2F)c(=O)[nH]c1=O` returned a Ki in data set [1] of 80 µM.
Take `Cc1cn([C@@H]2C[C@H](CN=[N+]=[N-])[C@@H](CO)O2)c(=O)[nH]c1=O`: the affinity in data set [1] corresponds to a Ki of 29 µM. For the same molecule, in data set [4], the result was inactive.
Turning to `Cc1cn([C@@H]2O[C@H](CO)[C@@H](CN)[C@H]2F)c(=O)[nH]c1=O`, the outcome in data set [5] was inactive.
The molecule `Cc1cn([C@H]2C[C@H](O)[C@@H](CO)O2)c(=O)[nH]c1=O` [DOXRIBTIMINE] showed an inhibition constant (Ki) in data set [3] of 180 µM.
In data set [1], `Cc1cn([C@@H]2O[C@H](CO)[C@@H](CN=[N+]=[N-])[C@H]2Cl)c(=O)[nH]c1=O` gave an inhibition constant (Ki) of 180 µM.
On the same count and under the same terms, then `Cc1cn([C@@H]2O[C@H](CO)[C@@H](CN=[N+]=[N-])[C@H]2F)c(=O)[nH]c1=O`, with 165 µM.
In the case of `Cc1cn([C@H]2C[C@H](CN=[N+]=N)[C@@H](CO)O2)c(=O)[nH]c1=O`, the inhibition constant (Ki) amounted to 40 µM in data set [1] and 1040 µM in data set [3]. In addition, the Ratio Ki in data set [2] is 26.
Regarding `Cc1cn([C@@H]2O[C@H](CO)[C@H]3CNC(=S)O[C@H]32)c(=O)[nH]c1=O`, the Ki was 3.5 µM in data set [1] and 700 µM in data set [3]. Also, in data set [2], the Ratio Ki turned out to be 200.

B1: Thymidylate kinase (Homo sapiens), P23919 (protein)
chain: T2 sequence (P23919 whole entry)
As for B1, the Km in data set [6] is 5 µM.
